Source: PubChem
NSD2 inh: inhibitors of human histone methyltransferase NSD2; actives 0.54% (n = 310,000); AID 743445; inhibition, % at 12.5 µM; NSD2 peptide methylation, AlphaScreen, 120 min; O96028
HCV NS3 hel inh: blocks Hepatitis C virus NS3 helicase unwinding | AID 1800 | inhibition, % at 10.9 µM | actives 0.56% (n = 290,000) | NS3 helicase DNA unwinding, Cy5 molecular beacon fluorescence;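 active = inhibition above the mean of all tested compounds plus 3 SD, set per campaign, cut at about 35% in these data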
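Compound dosing – single dose, 10.9 µM nominal final, DMSO 0.8% final · System – NS3 helicase fragment of HCV · Buffer or medium – MOPS pH 6.5, MgCl2, DTT, Tween20, BSA · Signal – Cy5 beacon fluorescence read at start and 1 h · Also added – annealed dual-labelled DNA beacon duplex, ATP-started · Schedule – 1 h at 25 °C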
DNMT1 block: blocks human DNA methyltransferase DNMT1; inhibition (reported as % activation of signal), % at 10 µM; P26358; DNMT1 molecular beacon, Hinp1I cleavage, fluorescence; actives 0.83% (n = 360,000); AID 588458
Casp6 inh: caspase-6 (human) enzyme inhibition; purified caspase-6, Z-VEID-R110 cleavage fluorescence; inhibition, % at 12.5 µM; actives 0.53% (n = 350,000); AID 686996;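 active = mean inhibition across replicates at least about 35%, with every replicate also reaching that limit, limit read from the data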
Target sequence (P55212 24-179 limits assumed): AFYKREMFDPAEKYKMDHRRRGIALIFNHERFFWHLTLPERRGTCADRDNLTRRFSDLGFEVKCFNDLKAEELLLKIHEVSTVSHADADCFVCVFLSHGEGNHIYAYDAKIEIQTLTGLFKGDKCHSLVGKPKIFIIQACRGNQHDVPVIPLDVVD
Target sequence (P55212 194-293 limits assumed): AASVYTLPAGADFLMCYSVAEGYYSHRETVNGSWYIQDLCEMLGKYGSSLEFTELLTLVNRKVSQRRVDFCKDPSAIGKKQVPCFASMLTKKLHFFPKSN
CASP1 counter: selectivity counter-screen: inhibitors of human caspase-1. 100 tested, under 10 active. shares compounds with Casp6 inh. AID 743289. purified caspase-1, Z-YVAD-R110 cleavage fluorescence. activity change, negative = inhibition, % at 35 µM;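 active = compounds lowering fluorescence whose fitted half-maximal concentration is no more than twice their top tested dose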
Target sequence (P29466 whole entry, looked up): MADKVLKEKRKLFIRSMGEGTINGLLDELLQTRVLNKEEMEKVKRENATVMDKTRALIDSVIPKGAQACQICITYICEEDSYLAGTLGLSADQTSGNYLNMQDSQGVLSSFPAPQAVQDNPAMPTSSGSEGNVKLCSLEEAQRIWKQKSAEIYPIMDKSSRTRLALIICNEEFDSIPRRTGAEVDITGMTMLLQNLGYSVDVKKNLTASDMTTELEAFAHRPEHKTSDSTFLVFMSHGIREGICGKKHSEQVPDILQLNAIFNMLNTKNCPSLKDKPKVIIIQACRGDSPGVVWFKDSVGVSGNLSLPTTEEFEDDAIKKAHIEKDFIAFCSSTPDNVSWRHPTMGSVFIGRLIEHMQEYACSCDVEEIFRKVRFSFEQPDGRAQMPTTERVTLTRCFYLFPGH
AlphaScreen art: interferes with AlphaScreen signal, flagging NSD2 false positives | actives 9.4% (n = 1,500) | AC35, µM (series often up to 10 µM) | AlphaScreen artifact counterscreen, preloaded methylated H4 peptide | shares compounds with NSD2 inh | AID 1053174; call rule not given here
Numbers stand for hits; 0 = inactive; - = no result shown. Sampled rows, rich in hits. Any-hit rate of the full collection: about 1.5%. Rule as the data show it, unless noted: active = inhibition above about 50%; inactive = the rest.

SMILES	NSD2 inh	HCV NS3 hel inh	DNMT1 block	Casp6 inh	AlphaScreen art	others
C[C@H](CO)N1C[C@H](C)[C@@H](CN(C)Cc2cccnc2)Oc2cc(C#CC3CCCC3)ccc2S1(=O)=O	-	-	-	0	-
O=C(COC(=O)/C=C/c1ccc([N+](=O)[O-])cc1)NCC1CCCO1 (stereo not drawn)	-	0	0	0	-
Cc1[nH]n(-c2ccccc2)c(=O)c1C(C[N+](=O)[O-])c1ccc(F)cc1 (stereo not drawn)	64.8	0	0	-	0
CC1CN(Cc2nc3c(c(=O)n(C)c(=O)n3C)n2CCCc2ccccc2)CC(C)O1 (stereo not drawn)	109	0	0	-	0
Cc1ccc(-n2cccc2/C=C2/NC(=O)N(CC(=O)Nc3cccc(C)c3)C2=O)cc1	0	0	0	0	-
CO[C@H]1CN(C)C(=O)c2cc(NC(C)=O)ccc2OC[C@@H](C)N(C(=O)CC2CC2)C[C@H]1C	-	-	-	56	-	CASP1 counter=0
CCOC(=O)C1=C(C)N=c2s/c(=C\c3ccc(OCC(=O)O)cc3)c(=O)n2C1c1ccc(Cl)cc1 (stereo not drawn)	0	0	0	0	-
CCOc1c(O)ccc(/C=C2\SC(=S)NC2=O)c1[N+](=O)[O-]	53	0	0	61	0	CASP1 counter=0
Oc1cc2c(cc1O)[C@H]1c3ccc(O)c(O)c3OC[C@@]1(O)C2	109	-	0	37	4µM	CASP1 counter=0
[O-][n+]1onc2c1CCc1c-2nn(-c2ccccc2Cl)[n+]1[O-]	0	0	0	82	-	CASP1 counter=0
S=c1[nH]nc(-c2ccccc2Cl)n1/N=C/C=C/c1ccco1	0	0	0	0	-
CCNC(=O)C[C@@H]1CC[C@@H]2[C@H](COc3ccc(NC(=O)c4ccc(F)c(F)c4)cc3C(=O)N2C)O1	-	-	-	0	-
COCC(=O)Nc1ccc2c(c1)[C@H]1C[C@@H](CC(=O)NCc3ccc(-c4ccccc4)cc3)O[C@H](CO)[C@H]1O2	-	-	-	0	-
O=C(Nc1ccc(F)cc1)c1ccccc1NC(=O)C1CCCCC1C(=O)O (stereo not drawn)	0	-	0	0	-
CC(C)NC(=O)N1CC2(C1)[C@H](c1ccccc1)[C@@H](CO)N2Cc1cccnc1	-	-	-	0	-
C[C@H](CO)N1C[C@H](C)[C@@H](CN(C)Cc2ccc(C(F)(F)F)cc2)OCCCC[C@H](C)Oc2ccc(NC(=O)CCC(F)(F)F)cc2C1=O	-	-	-	0	-
NC1(C(=O)O)CSSC1	76.1	-	0	0	0
CNS(=O)(=O)c1cc(NC(=O)CCCNC(=O)c2ccc(Cl)cc2)ccc1C	67	0	0	0	0
CN(C)C(=O)c1cccc(-c2ccc([C@H]3[C@@H](CO)N(C(=O)C4CCCC4)[C@H]3C#N)cc2)c1	-	-	-	0	-
O=C(C[C@@H]1C[C@@H]2c3cc(NC(=O)c4cccnc4)ccc3O[C@@H]2[C@@H](CO)O1)NCC1CC1	-	-	-	0	-
C[C@@H]1CN([C@@H](C)CO)C(=O)Cc2cc(NC(=O)Cc3cn(C)c4ccccc34)ccc2O[C@H]1CN(C)CC1CCCCC1	-	-	-	0	-
CC[C@H](CO)Oc1cc(NCc2cccc(N)c2)c2ncn(C(C)C)c2c1	-	-	-	46	-	CASP1 counter=0
O=C(O)c1ccccc1C(=O)N1N=C2/C(=C/c3cccc([N+](=O)[O-])c3)CCCC2C1c1cccc([N+](=O)[O-])c1 (stereo not drawn)	0	0	0	0	-
Cc1[nH]n(-c2ccccc2)c(=O)c1C(C[N+](=O)[O-])c1ccc(Cl)cc1 (stereo not drawn)	100.1	0	0	-	0
CCOc1cccc(=O)c2c(C)n(C)c(C)c12	0	0	0	-	-
SMILES	NSD2 inh	HCV NS3 hel inh	DNMT1 block	Casp6 inh	AlphaScreen art	others
CC(C)=NOCC(=O)Nn1c(COc2c(C)cccc2C)nc2ccccc2c1=O	56.5	0	0	0	0
O=c1c(-c2ccccc2Cl)coc2c(CN3CCCCC3)c(O)ccc12	0	0	0	0	-
Cc1noc(C)c1S(=O)(=O)Nc1ccc2c(c1)C(=O)N([C@@H](C)CO)C[C@H](C)[C@@H](CN(C)S(=O)(=O)c1ccc(F)cc1)O2	-	-	-	0	-
COc1cc(NC(=O)c2ccccc2)c(OC)cc1NC(=O)CSc1[nH]c(=O)cc(C)c1C#N	129.9	0	0	0	0
COc1ccc2noc3c2c1C(=O)c1ccccc1-3	107.5	-	186.7	45.7	0
COc1ccc(Cl)cc1NC(=O)CSc1sc2c(O)cc(=O)[nH]c2c1C#N	-	0	0	0	-
Cc1cc(OC(C)C(=O)NC(Cc2c[nH]c3ccc(O)cc23)C(=O)O)c2c(C)c(C)c(=O)oc2c1 (stereo not drawn)	-	0	0	0	-
O=C(C[C@@H]1CC[C@@H](NC(=O)c2cccc(F)c2)[C@@H](CO)O1)NCc1ccccc1	-	-	-	0	-
O=C(NCC1CCCCC1)[C@@H]1[C@@H](CO)[C@@H]2Cn3c(cccc3=O)[C@@H]2N1Cc1ccccn1	-	-	-	0	-
Cc1ccc(S(=O)(=O)Nc2csc(C)c2C(=O)O)cc1	0	0	-	61	-	CASP1 counter=0
CC(C)(C)c1ccc(NC(=O)COC(=O)c2ccc([N+](=O)[O-])s2)cc1	0	0	0	-	-	CASP1 counter=0
Cc1noc(C)c1NC(=O)N(C)C[C@@H]1Oc2c(cccc2N(C)C)C(=O)N([C@@H](C)CO)C[C@H]1C	-	-	-	0	-
Cc1noc(C)c1NC(=O)N(C)C[C@@H]1Oc2ccc(NC(=O)Nc3ccc(C(F)(F)F)cc3)cc2C(=O)N([C@H](C)CO)C[C@H]1C	-	-	-	0	-
O=C(Nc1ccc(S(=O)(=O)Nc2cnc3ccccc3n2)cc1)c1ccc(Cl)c([N+](=O)[O-])c1	0	0	0	62	-	CASP1 counter=0
Cc1ccc([N+](=O)[O-])cc1N=Nc1c(-c2ccc([N+](=O)[O-])cc2)[nH]n(C(N)=S)c1=O	-	0	0	-	-
Cc1noc(C)c1NC(=O)Nc1ccc2c(c1)CC(=O)N([C@@H](C)CO)C[C@@H](C)[C@H](CN(C)Cc1ccc3c(c1)OCO3)O2	-	-	-	0	-
Cc1ccc(NC(=O)CCn2c(=O)oc3ccccc32)cc1	55.1	0	0	-	0
O=c1cc2c(=O)oc3cc(O)c(O)oc3c2c(O)c1O	-	0	0	95	-	CASP1 counter=0
CCCNC(=O)[C@H]1[C@H](CO)[C@H]2Cn3c(ccc(-c4cccc(C(=O)N(C)C)c4)c3=O)[C@@H]1N2	-	-	-	0	-
COc1ccc(NC(=O)N(C)C[C@@H]2OCCCC[C@H](C)Oc3ccc(NC(=O)CCCN(C)C)cc3C(=O)N([C@H](C)CO)C[C@@H]2C)cc1	-	-	-	0	-
COC(=O)c1ccc(Cn2cnc3c(sc4nc(N5CCOCC5)c5c(c43)CCCC5)c2=O)o1	75.1	0	0	-	0
CCN(CC)CCCN(Cc1cc2cc3c(cc2[nH]c1=O)OCCO3)C(=O)Nc1ccccc1	92.9	0	0	-	0
O=C(COC(=O)c1ccc([N+](=O)[O-])s1)Nc1cccc(S(=O)(=O)NC2=NCCCCC2)c1	-	0	0	98	-	CASP1 counter=0
CO[C@@H]1CC[C@H]2CCN(C)C(=O)C[C@H](c3ccccc3)CN(C)C(=O)c3cccc(C#N)c3OC[C@H]1O2	-	-	-	0	-
Cc1cccc(C)c1OCC(=O)Nn1c(COc2ccccc2)nc2ccccc2c1=O	-	0	0	-	-
SMILES	NSD2 inh	HCV NS3 hel inh	DNMT1 block	Casp6 inh	AlphaScreen art	others
O=C(COC(=O)c1ccc([N+](=O)[O-])s1)Nc1ccccc1	69	0	0	-	0	CASP1 counter=0
O=C1c2ccccc2C(=O)c2c(Nc3ccc(CCO)cc3)ccc(O)c21	0	0	0	0	-
COc1cc(N(C(C)=O)c2ccc(O)c(C(=O)O)c2)c2ncccc2c1	86	-	0	44	0	CASP1 counter=0
COc1cc(NC(=O)CCn2c(=O)oc3ccccc32)cc(OC)c1OC	51.1	0	0	0	0
O=C(COC(=O)c1ccc([N+](=O)[O-])s1)Nc1ccc(F)cc1	-	-	0	98	-	CASP1 counter=0
CN(C)CCCNc1cc(O)c2ncccc2c1	-	-	0	87	-	CASP1 counter=0
C[C@@H]1CN([C@H](C)CO)C(=O)c2cc(C#Cc3ccccc3F)cnc2O[C@H]1CN(C)C(=O)C1CC1	-	-	-	0	-
